Laboratory results taken from ChEMBL document CHEMBL1212762, “In vivo activity of ceftobiprole in murine skin infections due to Staphylococcus aureus and Pseudomonas aeruginosa” (Antimicrob Agents Chemother, 2010).

Tests used:
Staphylococcus aureus [1] = experiment: Antimicrobial activity against methicillin-susceptible Staphylococcus aureus OC 4172 assessed as inhibition of growth by broth microdilution method; type: functional
Staphylococcus aureus [2] = experiment: Antimicrobial activity against methicillin-susceptible Staphylococcus aureus Smith OC 4172 infected in SKH1 mouse assessed as log change in bacterial colony forming unit per gram of skin tissue at 100 mg/kg/day, sc (reference value: 1.6 deltalog CFU); type: functional; conditions: route subcutaneous
Zone of skin = experiment: fCmax in immunocompetent SKH1 mouse skin at 50 mg/kg, sc; type: ADME, organism-based; set-up: dose 50 mg/kg, route subcutaneous; conditions: in vivo
Summary of the method: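 Female SKH1 hairless mice, immunocompetent or cyclophosphamide-neutropenic, infected s.c. with MRSA OC 8525 or P. aeruginosa OC 4354 on the Cytodex beads (left flank), sterile beads on the right. Single dose 24 h later: s.c. at the nape, or linezolid 50 mg/kg oral. Plasma and skin (DMSO homogenate) sampled over time, HPLC with diode array.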

In the case of `Nc1nc(/C(=N/O)C(=O)N[C@@H]2C(=O)N3C(C(=O)O)=C(/C=C4\CCN([C@@H]5CCNC5)C4=O)CS[C@H]23)ns1` [CEFTOBIPROLE], the MIC (Staphylococcus aureus [1]) is reported as 0.25 µg/mL, the deltalog10CFU (Staphylococcus aureus [2]) is reported as -1.7 and the fCmax (Zone of skin) is reported as 17 µg/g.
